FGF22 binding = shifts melting point of recombinant human FGF22. recombinant FGF22 thermal shift, SYPRO orange fluorescence; percent of sucrose octasulfate shift, DMSO zero. Q9HCT0. activity (Tm shift, normalised), % at 9.99 µM. hit rate 1.5% among 340,000;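 active means mean Tm shift, scaled 0 neutral to 100 positive control, at about 1.3% or above, every replicate too, limit read from the data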
S100A4 inh HTS = S100A4-myosin IIA interaction inhibition; P26447; S100A4/TAMRA-MyoIIA peptide fluorescence polarization; inhibition, % at 10.7 µM; hit rate 0.14% among 360,000; AID 652163;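 active means mean inhibition of at least 70% across replicates, with every replicate also reaching that level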
Target sequence (P26447 whole entry, looked up): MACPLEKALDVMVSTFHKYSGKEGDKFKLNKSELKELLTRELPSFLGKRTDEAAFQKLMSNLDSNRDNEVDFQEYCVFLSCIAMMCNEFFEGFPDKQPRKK
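System – human S100A4 monomer protein, biochemical binding assay · Buffer or medium – Calcium-containing HEPES buffer, pH 7.2 · Timing – 5 min between mix addition and reading · Also added – TAMRA-labelled myosin IIA heavy-chain peptide probe, 5 nM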
ERp5 block = ERp5 (human) disulfide isomerase inhibition. Q15084. ERp5 insulin aggregation, absorbance 650 nm, 90 min. inhibition, % at 9.99 µM. hit rate 0.05% among 350,000;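 active means mean replicate inhibition above about 25%, with every replicate also reaching it, limit read from the data, passing the limit was not always enough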
PDI inh = PDI (human) enzyme inhibition. P07237. PDI insulin aggregation turbidity, A650, 90 min. inhibition, % at 10 µM. hit rate 0.052% among 350,000. AID 588391;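 active means mean inhibition across replicates of 30% or more, whatever share of single replicates reach that level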
Target sequence (P07237 whole entry, looked up): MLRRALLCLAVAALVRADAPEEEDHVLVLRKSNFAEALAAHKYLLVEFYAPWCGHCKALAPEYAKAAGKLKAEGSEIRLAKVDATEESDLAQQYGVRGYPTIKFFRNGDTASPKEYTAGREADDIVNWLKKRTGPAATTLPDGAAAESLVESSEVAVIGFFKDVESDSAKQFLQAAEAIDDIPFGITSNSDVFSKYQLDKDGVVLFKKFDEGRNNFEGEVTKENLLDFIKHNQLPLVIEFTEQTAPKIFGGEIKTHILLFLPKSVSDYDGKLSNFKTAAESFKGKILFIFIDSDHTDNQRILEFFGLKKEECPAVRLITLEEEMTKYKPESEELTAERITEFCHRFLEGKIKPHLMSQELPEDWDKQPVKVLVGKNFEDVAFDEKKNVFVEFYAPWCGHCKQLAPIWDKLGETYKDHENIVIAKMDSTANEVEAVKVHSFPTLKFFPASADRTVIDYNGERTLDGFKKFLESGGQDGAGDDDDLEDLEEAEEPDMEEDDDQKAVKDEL
ERAP1 inh = inhibitors of human ERAP1 aminopeptidase | Q9NZ08 | AID 652197 | hit rate 0.15% among 340,000 | recombinant ERAP1, Leu-AMC fluorescence, 60 min | inhibition, % at 10.7 µM;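 active means mean replicate inhibition of at least 30%, or all replicates individually reaching that 30% level; inactive means mean below 30% and not every replicate reaching it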
Of the large screens only hits and unclear results are named; the others gave an inactive call; ! = not confirmed by another sample. This excerpt belongs to a sample that is enriched for hits.

CC1=C(N2CCOCC2)CCC1=O	S100A4 inh HTS 85 (no result: ERAP1 inh)
O=C(C1=C[C@@H](c2coc3ccccc3c2=O)C[C@@H](OCc2ccc(CO)cc2)O1)N1CCN(Cc2ccccc2)CC1	FGF22 binding 1.4
CC(=O)c1ccc(NC(=O)CN2C(=O)/C(=C/C=C/c3ccccc3)SC2=S)cc1	FGF22 binding 1.4
Cc1ccnc(NC(=O)c2ccc(Cl)c(NC(=O)C(C)Oc3ccccc3)c2)c1 (configuration not stated)	FGF22 binding 43
CCOC(=O)CC1NC(=O)c2ccccc21 (configuration not stated)	none (no result: FGF22 binding, S100A4 inh HTS, ERp5 block, ERAP1 inh)
CC(C)c1ccc(NC(=O)C2Cc3c(-c4ccc5c(c4)OCO5)ccnc3O2)cc1 (configuration not stated)	none
Cc1cc(C)n2cc(CSCC(=O)O)nc2n1	none (no result: FGF22 binding, S100A4 inh HTS, ERp5 block, ERAP1 inh)
O=C(O)CC1=C(Nc2ccccc2)C(=O)N(c2ccccc2)C1c1ccc(F)cc1 (configuration not stated)	FGF22 binding 43
COc1ccccc1NC(=O)c1ccc2c(c1)nnn2C	FGF22 binding 44
C[C@@H]1CN([C@H](C)CO)C(=O)c2cc(NS(C)(=O)=O)ccc2O[C@@H](C)CCCCO[C@@H]1CN(C)C(=O)c1ccccc1	none (no result: PDI inh)
C/C=C/c1cccc(-c2nc(C(=O)N3CCOCC3)cc3c2[C@H](CCO)N(C(=O)NC(C)C)C3)c1	none (no result: PDI inh, ERAP1 inh)
CCC(C)NC(=O)c1nc2c(nnn2Cc2ccccc2Cl)c(=O)[nH]1 (configuration not stated)	FGF22 binding 43
O=C(/C=C/c1ccco1)N1CCCC(c2ccccc2)C1 (configuration not stated)	FGF22 binding 44
COc1ccc(OCCN2C(=O)NC3(CCc4ccccc4C3)C2=O)cc1 (configuration not stated)	FGF22 binding 43.8
COc1ccc(-n2c(COc3ccc4c(c3)OCO4)nnc2SCC(=O)O)cc1	none
O=C(CSc1ncn[nH]1)NCCc1ccccc1	none (no result: FGF22 binding, S100A4 inh HTS, ERp5 block, ERAP1 inh)
C[C@H](CO)N1C[C@H](C)[C@@H](CN(C)Cc2cccc(F)c2)Oc2ncc(C#C[C@@H](C)O)cc2C1=O	S100A4 inh HTS 141 (no result: PDI inh)
N/C(=N\OC(=O)C1CCCCC1)c1ccncc1	FGF22 binding 43
Cc1cccn2c(=O)c3cc(C(=O)NC4CCCC4)c(=N)n(CC4CCCO4)c3nc12 (configuration not stated)	none
NC(=N\N=Cc1ccccc1)/C(N)=N/N=Cc1ccccc1	FGF22 binding 44
CCOC(=O)C(C(=O)OCC)C(CC(=O)C1CC1)c1ccccc1 (configuration not stated)	none (no result: FGF22 binding, S100A4 inh HTS, ERp5 block, ERAP1 inh)
COc1cc(CC(=O)Nc2ccccc2N2CCOCC2)cc(OC)c1OC	FGF22 binding 43
CO[C@H]1CC[C@H]2CCN(C)C(=O)[C@@H](C)[C@H](OC)CN(C)C(=O)c3cc(C#N)ccc3OC[C@H]1O2	S100A4 inh HTS 97.9 (no result: PDI inh)
COc1ccc(S(=O)(=O)N(C)C[C@H]2OCCCC[C@@H](C)Oc3ccc(NC(=O)Nc4cccc5ccccc45)cc3C(=O)N([C@@H](C)CO)C[C@H]2C)cc1	FGF22 binding 1.5 (no result: PDI inh)
O=S(=O)(Nc1cccc(S(=O)(=O)N2CCCC2)c1)c1cccs1	FGF22 binding 43.2
CNS(=O)(=O)c1cccc(C(=O)OCC(=O)Nc2ccc(N3CCCCC3)cc2)c1	FGF22 binding 43
Cc1ccc(NC(=O)C2CC(=O)N(CCc3ccccc3)C2)cc1Cl (configuration not stated)	none
C[C@H](CO)N1C[C@H](C)[C@H](CN(C)C(=O)Nc2cccc3ccccc23)OCCCC[C@H](C)Oc2ccc(NC(=O)Nc3ccc(C(F)(F)F)cc3)cc2C1=O	none (no result: PDI inh)
C[n+]1ccccc1/C=N/O	ERAP1 inh 92.2!
O=C(NCCN1CCOCC1)/C(=C\c1ccccc1Cl)NC(=O)c1ccccc1	none
Cc1cc(NC(=O)CSc2ccc3nnc(CCNS(=O)(=O)c4ccccc4)n3n2)no1	FGF22 binding 44
CC(C)CC(=O)N=Nc1c(O)[nH]c2ccccc12	none
O=C(CN1C(=O)c2ccccc2C1=O)Nc1cc([N+](=O)[O-])ccc1O	FGF22 binding 44
CCN(CC)C(=O)C1=C(C)N(Cc2ccccc2)C(=O)C(CC(=O)NCCCCc2ccccc2)C1 (configuration not stated)	FGF22 binding 43
COc1ccccc1N(CC(=O)NC1CCCCC1C)S(=O)(=O)c1cccs1 (configuration not stated)	none
Cc1ccsc1/C=N/NC(=O)c1cccnc1	none
CCOC(=O)c1ccc(NC(=O)NC(C)C2CCCO2)cc1 (configuration not stated)	none (no result: FGF22 binding, S100A4 inh HTS, ERp5 block, ERAP1 inh)
Cc1cccc(N2CCN(C(=S)c3ccc([N+](=O)[O-])cc3)CC2)c1	none
Cc1cs/c(=N\N=C\c2ccccc2)n1Cc1ccco1	none (no result: FGF22 binding, S100A4 inh HTS, ERp5 block, ERAP1 inh)
O=C(NC1CCCCC1)N1CC(=O)N2[C@H](C1)[C@H](c1ccc(-c3cccc(F)c3)cc1)[C@@H]2CO	none (no result: PDI inh)
CCCCCN1CSC(=S)N(Cc2ccccc2)C1	none
O=C(C[C@@H]1CC[C@H]2[C@@H](COC[C@H](O)CN2CC2CCCCC2)O1)NCc1ccc(F)cc1	none (no result: PDI inh)
CN1CCN(c2ccccc2NC(=O)c2cccc([N+](=O)[O-])c2)CC1	FGF22 binding 44
CCN(CC)C(=O)C1=C(C)N(Cc2ccc(F)cc2)C(=O)C(CC(=O)NCc2cccs2)C1 (configuration not stated)	none (no result: ERAP1 inh)
O=C(CCC(=O)c1ccc(Br)cc1)Nc1cccnc1	none (no result: ERAP1 inh)
Cc1cc(N2CCN(Cc3cn(C)nc3-c3cccc(Cl)c3)CC2)cc(C)n1	none
CC(C)=N/N=c1\scc(C)n1Cc1ccco1	FGF22 binding 43
CC(C)N(Cc1cn(C)nc1-c1cccc(Cl)c1)Cc1nccn1C	FGF22 binding 43
C[C@@H](NC(=O)C[C@H]1CC[C@H](NC(=O)C2CCOCC2)[C@@H](CO)O1)c1ccccc1	none (no result: PDI inh)
Cc1ccc(N=C2c3ccccc3C(=O)C2[N+](=O)[O-])cc1C (configuration not stated)	FGF22 binding 43
O=C(C[C@@H]1C[C@@H]2c3cc(NC(=O)NC4CCCC4)ccc3O[C@@H]2[C@@H](CO)O1)NCC1CC1	none (no result: PDI inh)
CCNc1nc(NCC)n2c(SCC(=O)Nc3ccccc3OC(F)F)nnc2n1	none
O=C(C[C@@H]1CC[C@@H]2[C@H](COC[C@H](O)CN2Cc2cc(F)ccc2F)O1)NCc1ccc(F)cc1	none (no result: PDI inh)
C[C@@H]1CCCCO[C@@H](CN(C)C(=O)Nc2cccc3ccccc23)[C@H](C)CN([C@@H](C)CO)C(=O)c2cc(NC(=O)C3CCCCC3)ccc2O1	S100A4 inh HTS 117 (no result: PDI inh)

Assay outcomes (PubChem)
